What was measured:
Format in all cases: functional
NCI-H460 [1] = test: Anticancer activity against human NCI-H460 cells assessed as cell growth at 100 uM after 48 hrs by sulforhodamine B assay; conditions: NCI-H460, 48 h, read-out: Activity
MCF7 [2] = test: Anticancer activity against human MCF7 cells assessed as cell growth at 100 uM after 48 hrs by sulforhodamine B assay; conditions: MCF7, 48 h, read-out: Activity
SF-268 [3] = test: Anticancer activity against human SF268 cells assessed as cell growth at 100 uM after 48 hrs by sulforhodamine B assay; conditions: SF-268, 48 h, read-out: Activity
[4] = Growth inhibition of human […] cells after 48 hrs by sulforhodamine B assay
In short: (§1)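 NCI 60-human-tumor-cell-line panel, with compounds tested over a 5-log dose range. Values are taken from dose-response curves as log10 molar concentrations: GI50 is 50% net growth inhibition, TGI is total growth inhibition, and LC50 is 50% net cell death.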

A549 = test: Growth inhibition of human A549 cells after 48 hrs by sulforhodamine B assay; conditions: A549, 48 h; in short: as §1
NCI-H23 = test: Growth inhibition of human NCI-H23 cells after 48 hrs by sulforhodamine B assay; conditions: NCI-H23, 48 h; in short: as §1
NCI-H460 [5] = test: Growth inhibition of human NCI-H460 cells after 48 hrs by sulforhodamine B assay; conditions: NCI-H460, 48 h; in short: as §1
COLO 205 = test: Growth inhibition of human COLO205 cells after 48 hrs by sulforhodamine B assay; conditions: COLO 205, 48 h; in short: as §1
HCT-116 = test: Growth inhibition of human HCT116 cells after 48 hrs by sulforhodamine B assay; conditions: HCT-116, 48 h; in short: as §1
SW-620 = test: Growth inhibition of human SW620 cells after 48 hrs by sulforhodamine B assay; conditions: SW-620, 48 h
In short: (§2)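 Run in the NCI 60-human-tumour-cell-line panel, tested over a 5-log dose range. Dose–response curves gave three values per cell line, each as a log10 molar concentration: GI50 (50% inhibition of net cell growth), TGI (total inhibition of net growth) and LC50 (50% net cell death). The mean graph midpoint is the arithmetic mean over all lines, with insensitive lines entered at the highest concentration tested.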

SF-268 [6] = test: Growth inhibition of human SF268 cells after 48 hrs by sulforhodamine B assay; conditions: SF-268, 48 h; in short: as §1
SF-295 = test: Growth inhibition of human SF295 cells after 48 hrs by sulforhodamine B assay; conditions: SF-295, 48 h; in short: as §1
SNB-19 = test: Growth inhibition of human SNB19 cells after 48 hrs by sulforhodamine B assay; conditions: SNB-19, 48 h; in short: as §2
U-251 = test: Growth inhibition of human U251 cells after 48 hrs by sulforhodamine B assay; conditions: U-251, 48 h; in short: as §2
M14 = test: Growth inhibition of human M14 cells after 48 hrs by sulforhodamine B assay; conditions: M14, 48 h; in short: as §1
SK-MEL-28 = test: Growth inhibition of human SK-MEL-28 cells after 48 hrs by sulforhodamine B assay; conditions: SK-MEL-28, 48 h; in short: as §1
SK-MEL-5 = test: Growth inhibition of human SK-MEL-5 cells after 48 hrs by sulforhodamine B assay; conditions: SK-MEL-5, 48 h; in short: as §1
UACC-257 = test: Growth inhibition of human UACC257 cells after 48 hrs by sulforhodamine B assay; conditions: UACC-257, 48 h; in short: as §2
UACC-62 = test: Growth inhibition of human UACC62 cells after 48 hrs by sulforhodamine B assay; conditions: UACC-62, 48 h; in short: as §2
IGROV-1 = test: Growth inhibition of human IGROV1 cells after 48 hrs by sulforhodamine B assay; conditions: IGROV-1, 48 h; in short: as §1
OVCAR-4 = test: Growth inhibition of human OVCAR4 cells after 48 hrs by sulforhodamine B assay; conditions: OVCAR-4, 48 h; in short: as §1
OVCAR-8 = test: Growth inhibition of human OVCAR8 cells after 48 hrs by sulforhodamine B assay; conditions: OVCAR-8, 48 h; in short: as §1
SK-OV-3 = test: Growth inhibition of human SKOV3 cells after 48 hrs by sulforhodamine B assay; conditions: SK-OV-3, 48 h; in short: as §1
RXF 393 = test: Growth inhibition of human RXF393 cells after 48 hrs by sulforhodamine B assay; conditions: RXF 393, 48 h; in short: as §1
TK-10 = test: Growth inhibition of human TK10 cells after 48 hrs by sulforhodamine B assay; conditions: TK-10, 48 h; in short: as §2
PC-3 = test: Growth inhibition of human PC3 cells after 48 hrs by sulforhodamine B assay; conditions: PC-3, 48 h; in short: as §1
DU-145 = test: Growth inhibition of human DU145 cells after 48 hrs by sulforhodamine B assay; conditions: DU-145, 48 h; in short: as §1
MDA-MB-231 = test: Growth inhibition of human MDA-MB-231 cells after 48 hrs by sulforhodamine B assay; conditions: MDA-MB-231, 48 h; in short: as §1
MDA-MB-435 = test: Growth inhibition of human MDA-MB-435 cells after 48 hrs by sulforhodamine B assay; conditions: MDA-MB-435, 48 h; in short: as §1
MCF7 [7] = test: Growth inhibition of human MCF7 cells after 48 hrs by sulforhodamine B assay; conditions: MCF7, 48 h; in short: as §1
[8] = read-out: pLC50 (the source's name) (converted)

COc1cc(CNc2nc3cc(N)cc(N)c3nc2-c2ccccc2)cc(OC)c1
growth at 100 µM (NCI-H460 [1]): -1% | growth at 100 µM (MCF7 [2]): -72% | growth at 100 µM (SF-268 [3]): -28% | GI50 [4]: 2190 nM | LC50 [4]: > 100 µM | TGI ([4]; read-out: pTGI (converted)): 6.17 µM | GI50 (A549): 33.1 µM | LC50 (A549): > 100 µM | TGI (A549; read-out: pTGI (converted)): > 100 µM | GI50 (NCI-H23): 16.2 µM | LC50 (50% net cell kill concentration) (NCI-H23): > 100 µM | TGI (NCI-H23; read-out: pTGI (converted)): > 100 µM | GI50 (NCI-H460 [5]): 10.5 µM | LC50 (50% net cell kill) (NCI-H460 [5]): > 100 µM | TGI (NCI-H460 [5]; read-out: pTGI (converted)): > 100 µM | GI50 (COLO 205): 2400 nM | LC50 (50% net cell kill) (COLO 205): > 100 µM | TGI (COLO 205; read-out: pTGI (converted)): 6.03 µM | GI50 (HCT-116): 3.09 µM | LC50 (concentration causing 50% net cell death) (HCT-116): 72.4 µM | TGI (HCT-116; read-out: pTGI (converted)): 11.2 µM | GI50 (SW-620): 4.47 µM | CC50 (SW-620; [8]): > 100 µM | TGI (SW-620; read-out: pTGI (converted)): > 100 µM | GI50 (SF-268 [6]): 5.37 µM | LC50 (SF-268 [6]): > 100 µM | TGI (SF-268 [6]; read-out: pTGI (converted)): > 100 µM | GI50 (SF-295): 14.1 µM | LC50 (50% net cell kill) (SF-295): 87.1 µM | TGI (SF-295; read-out: pTGI (converted)): 35.5 µM | GI50 (SNB-19): 23.4 µM | LC50 (SNB-19): > 100 µM | TGI (SNB-19; read-out: pTGI (converted)): > 100 µM | GI50 (U-251): 5.13 µM | LC50 (50% net cell kill) (U-251): > 100 µM | TGI (U-251; read-out: pTGI (converted)): > 100 µM | GI50 (M14): 10 µM | CC50 (M14; [8]): > 100 µM | TGI (M14; read-out: pTGI (converted)): 49 µM | GI50 (SK-MEL-28): 1780 nM | CC50 (SK-MEL-28; [8]): > 100 µM | TGI (SK-MEL-28; read-out: pTGI (converted)): 8.71 µM | GI50 (SK-MEL-5): 12.9 µM | CC50 (SK-MEL-5; [8]): > 100 µM | TGI (SK-MEL-5; read-out: pTGI (converted)): 41.7 µM | GI50 (UACC-257): 25.7 µM | CC50 (UACC-257; [8]): > 100 µM | TGI (UACC-257; read-out: pTGI (converted)): > 100 µM | GI50 (UACC-62): 5.37 µM | CC50 (UACC-62; [8]): > 100 µM | TGI (UACC-62; read-out: pTGI (converted)): 30.9 µM | GI50 (IGROV-1): 8.71 µM | CC50 (IGROV-1; [8]): > 100 µM | TGI (IGROV-1; read-out: pTGI (converted)): 56.2 µM | GI50 (OVCAR-4): 14.1 nM | CC50 (OVCAR-4; [8]): 3.24 µM | TGI (OVCAR-4; read-out: pTGI (converted)): 977 nM | GI50 (OVCAR-8): 2820 nM | CC50 (OVCAR-8; [8]): > 100 µM | TGI (OVCAR-8; read-out: pTGI (converted)): 8.13 µM | GI50 (SK-OV-3): 15.1 µM | CC50 (SK-OV-3; [8]): > 100 µM | TGI (SK-OV-3; read-out: pTGI (converted)): 53.7 µM | GI50 (RXF 393): 6.03 µM | CC50 (RXF 393; [8]): > 100 µM | TGI (RXF 393; read-out: pTGI (converted)): 58.9 µM | GI50 (TK-10): 24.5 µM | CC50 (TK-10; [8]): > 100 µM | TGI (TK-10; read-out: pTGI (converted)): 63.1 µM | GI50 (PC-3): 3.02 µM | CC50 (PC-3; [8]): > 100 µM | TGI (PC-3; read-out: pTGI (converted)): 14.5 µM | GI50 (DU-145): 29.5 µM | CC50 (DU-145; [8]): > 100 µM | TGI (DU-145; read-out: pTGI (converted)): > 100 µM | GI50 (MDA-MB-231): 2090 nM | CC50 (MDA-MB-231; [8]): > 100 µM | TGI (MDA-MB-231; read-out: pTGI (converted)): 6.03 µM | GI50 (MDA-MB-435): 2140 nM | TGI (MDA-MB-435; read-out: pTGI (converted)): 4.27 µM | GI50 (MCF7 [7]): 8.32 µM | CC50 (MCF7 [7]; [8]): > 100 µM | TGI (MCF7 [7]; read-out: pTGI (converted)): > 100 µM

— ChEMBL document CHEMBL1137710, “Synthesis and in vitro antitumor activity of new quinoxaline derivatives” (2009)
